Experimental data published in ChEMBL document CHEMBL3112447, “Discovery of 1-methyl-1H-imidazole derivatives as potent Jak2 inhibitors” (J Med Chem, 2014).

Assays:
[1] = Cytotoxicity against mouse BA/F3 cells expressing TEL-Jak2 after 72 hrs by MTS assay; format: functional; settings: BaF3, 72 h
Method in brief: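 BaF3 TEL-Jak2 cells. Growth inhibition measured by MTS tetrazolium colorimetric read-out and reported as GI50.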

[2] = target: T1, Tyrosine-protein kinase JAK3 (Homo sapiens, UniProt P52333); test: Inhibition of Jak3 (unknown origin)
T1 sequence (P52333 whole entry): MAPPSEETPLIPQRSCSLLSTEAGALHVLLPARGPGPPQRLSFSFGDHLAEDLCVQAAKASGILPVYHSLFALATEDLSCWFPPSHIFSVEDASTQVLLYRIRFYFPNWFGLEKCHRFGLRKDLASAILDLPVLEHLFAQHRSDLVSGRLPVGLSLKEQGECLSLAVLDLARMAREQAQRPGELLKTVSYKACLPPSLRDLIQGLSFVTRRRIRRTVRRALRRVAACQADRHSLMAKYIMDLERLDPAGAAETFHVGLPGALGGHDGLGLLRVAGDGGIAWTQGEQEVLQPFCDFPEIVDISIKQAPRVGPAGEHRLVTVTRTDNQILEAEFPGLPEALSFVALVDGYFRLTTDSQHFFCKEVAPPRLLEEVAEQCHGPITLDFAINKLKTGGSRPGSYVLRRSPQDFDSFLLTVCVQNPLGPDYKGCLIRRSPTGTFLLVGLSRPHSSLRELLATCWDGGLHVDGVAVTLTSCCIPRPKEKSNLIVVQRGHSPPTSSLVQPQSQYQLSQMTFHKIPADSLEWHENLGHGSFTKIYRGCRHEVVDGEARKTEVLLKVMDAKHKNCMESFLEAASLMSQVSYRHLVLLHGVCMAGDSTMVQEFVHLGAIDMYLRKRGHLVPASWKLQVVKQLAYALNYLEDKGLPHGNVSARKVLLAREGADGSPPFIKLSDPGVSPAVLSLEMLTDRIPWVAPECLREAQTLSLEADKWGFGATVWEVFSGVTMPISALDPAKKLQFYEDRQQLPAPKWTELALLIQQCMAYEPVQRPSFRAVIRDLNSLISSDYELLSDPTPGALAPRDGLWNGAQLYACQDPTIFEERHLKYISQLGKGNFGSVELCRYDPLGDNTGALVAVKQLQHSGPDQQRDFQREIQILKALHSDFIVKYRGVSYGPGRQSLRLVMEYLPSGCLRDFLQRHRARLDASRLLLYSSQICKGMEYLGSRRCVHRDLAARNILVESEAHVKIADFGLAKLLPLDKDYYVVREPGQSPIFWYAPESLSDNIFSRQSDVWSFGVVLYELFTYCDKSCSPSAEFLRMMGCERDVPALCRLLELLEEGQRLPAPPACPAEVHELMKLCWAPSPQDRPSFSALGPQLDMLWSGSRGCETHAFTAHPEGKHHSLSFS

[3] = target: Tyrosine-protein kinase JAK2 (Homo sapiens, UniProt O60674); test: Inhibition of Jak2 (unknown origin)
Sequence of Tyrosine-protein kinase JAK2 (O60674 whole entry): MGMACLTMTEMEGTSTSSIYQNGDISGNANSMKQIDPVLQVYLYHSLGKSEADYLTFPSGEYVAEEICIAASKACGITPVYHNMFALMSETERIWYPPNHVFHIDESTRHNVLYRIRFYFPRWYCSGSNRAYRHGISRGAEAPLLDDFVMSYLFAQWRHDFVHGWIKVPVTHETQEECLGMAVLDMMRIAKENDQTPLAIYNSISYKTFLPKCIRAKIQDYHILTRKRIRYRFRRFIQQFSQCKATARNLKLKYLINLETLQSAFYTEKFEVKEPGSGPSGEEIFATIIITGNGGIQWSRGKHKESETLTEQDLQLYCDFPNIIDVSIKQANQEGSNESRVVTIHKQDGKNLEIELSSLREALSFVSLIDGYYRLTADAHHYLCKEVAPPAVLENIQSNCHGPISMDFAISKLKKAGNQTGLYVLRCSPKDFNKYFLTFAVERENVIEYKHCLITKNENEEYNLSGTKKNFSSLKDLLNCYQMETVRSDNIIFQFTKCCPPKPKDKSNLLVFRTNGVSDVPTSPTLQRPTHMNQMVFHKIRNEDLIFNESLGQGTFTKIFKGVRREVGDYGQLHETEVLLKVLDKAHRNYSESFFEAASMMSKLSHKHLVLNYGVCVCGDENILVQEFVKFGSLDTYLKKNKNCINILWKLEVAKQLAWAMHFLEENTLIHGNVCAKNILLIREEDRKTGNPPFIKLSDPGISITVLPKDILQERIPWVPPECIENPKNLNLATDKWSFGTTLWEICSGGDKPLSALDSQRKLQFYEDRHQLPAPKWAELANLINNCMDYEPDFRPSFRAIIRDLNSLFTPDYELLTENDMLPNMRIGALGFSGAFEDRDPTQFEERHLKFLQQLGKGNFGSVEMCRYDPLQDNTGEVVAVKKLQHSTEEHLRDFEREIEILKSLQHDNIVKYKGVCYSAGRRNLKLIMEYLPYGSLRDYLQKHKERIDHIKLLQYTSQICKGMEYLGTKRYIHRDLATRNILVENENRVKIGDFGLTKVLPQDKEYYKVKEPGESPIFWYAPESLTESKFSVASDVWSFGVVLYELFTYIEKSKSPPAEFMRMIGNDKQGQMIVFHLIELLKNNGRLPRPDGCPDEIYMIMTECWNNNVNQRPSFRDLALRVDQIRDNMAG

[4] = target: Tyrosine-protein kinase JAK1 (Homo sapiens, UniProt P23458); test: Inhibition of Jak1 (unknown origin)
Sequence of Tyrosine-protein kinase JAK1 (P23458 whole entry): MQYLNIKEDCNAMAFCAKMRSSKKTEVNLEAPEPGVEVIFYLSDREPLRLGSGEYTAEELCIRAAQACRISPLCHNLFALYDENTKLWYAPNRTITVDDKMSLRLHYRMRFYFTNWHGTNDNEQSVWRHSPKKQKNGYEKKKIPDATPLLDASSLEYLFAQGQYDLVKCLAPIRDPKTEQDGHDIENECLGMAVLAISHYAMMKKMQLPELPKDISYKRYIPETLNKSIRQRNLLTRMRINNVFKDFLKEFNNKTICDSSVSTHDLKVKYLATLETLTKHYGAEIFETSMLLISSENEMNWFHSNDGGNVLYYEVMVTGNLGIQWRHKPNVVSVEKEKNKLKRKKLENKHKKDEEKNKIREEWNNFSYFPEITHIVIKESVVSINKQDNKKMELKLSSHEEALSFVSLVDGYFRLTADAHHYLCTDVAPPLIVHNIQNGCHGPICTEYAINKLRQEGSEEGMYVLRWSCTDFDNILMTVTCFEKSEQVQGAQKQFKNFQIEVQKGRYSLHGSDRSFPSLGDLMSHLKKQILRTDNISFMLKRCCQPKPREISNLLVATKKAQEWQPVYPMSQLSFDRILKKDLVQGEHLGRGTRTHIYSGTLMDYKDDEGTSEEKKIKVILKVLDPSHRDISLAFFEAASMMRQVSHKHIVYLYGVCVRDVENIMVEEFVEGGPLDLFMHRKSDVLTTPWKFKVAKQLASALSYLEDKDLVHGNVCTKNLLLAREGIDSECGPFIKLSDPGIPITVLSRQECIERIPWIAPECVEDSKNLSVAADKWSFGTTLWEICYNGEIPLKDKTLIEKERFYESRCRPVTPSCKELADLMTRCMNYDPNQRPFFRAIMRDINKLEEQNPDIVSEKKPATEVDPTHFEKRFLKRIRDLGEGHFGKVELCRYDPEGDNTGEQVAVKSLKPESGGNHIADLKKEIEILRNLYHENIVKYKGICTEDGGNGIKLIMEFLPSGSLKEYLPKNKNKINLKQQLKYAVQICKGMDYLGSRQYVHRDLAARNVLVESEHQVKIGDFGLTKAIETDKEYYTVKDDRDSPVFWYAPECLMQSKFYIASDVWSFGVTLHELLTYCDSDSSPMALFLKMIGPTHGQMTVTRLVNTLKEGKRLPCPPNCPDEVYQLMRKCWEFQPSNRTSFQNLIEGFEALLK

[5] = Half life in Wistar rat at 10 mg/kg, po and 3 mg/kg, iv; format: ADME, organism-based; settings: in vivo
Method in brief: (§1)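 Rat pharmacokinetics. Oral dose 10 mg/kg in 0.1% HPMC. IV dose 3 mg/kg in 40% DMA/40% PEG/20% saline. Clearance, half-life, Vdss and oral bioavailability derived from the plasma profiles.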

[6] = Volume of distribution at steady state in Wistar rat at 10 mg/kg, po and 3 mg/kg, iv; format: ADME, organism-based; settings: in vivo, read-out: Vdss; method in brief: as §1
[7] = Clearance in Wistar rat at 10 mg/kg, po and 3 mg/kg, iv; format: ADME, organism-based; settings: in vivo; method in brief: as §1
[8] = Half life in beagle dog at 2.5 mg/kg, iv; format: ADME, organism-based, Canis lupus familiaris; set-up: dose 2.5 mg/kg, route intravenous; settings: in vivo
Method in brief: (§2)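 Male beagle dogs. Oral dose 10 mg/kg in 0.1% HPMC, pH 2. IV dose 2.5 mg/kg in 20% TEG/D5W. […] Clearance, Vdss, half-life and oral bioavailability (F%) derived from the plasma profiles.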

[9] = Half life in beagle dog at 10 mg/kg, po; format: ADME, organism-based, Canis lupus familiaris; set-up: dose 10 mg/kg, route oral; settings: in vivo; method in brief: as §2
[10] = Volume of distribution at steady state in beagle dog at 2.5 mg/kg, iv; format: ADME, organism-based, Canis lupus familiaris; set-up: dose 2.5 mg/kg, route intravenous; settings: in vivo, read-out: Vdss; method in brief: as §2
Canis familiaris [11] = test: AUC (0 to 12 hrs) in beagle dog at 10 mg/kg, po; format: ADME, organism-based, Canis lupus familiaris, Plasma; set-up: time < 12 hr, dose 10 mg/kg, route oral; settings: in vivo; method in brief: as §2
Canis familiaris [12] = test: Oral bioavailability in beagle dog at 10 mg/kg; format: ADME, organism-based, Canis lupus familiaris; settings: in vivo; method in brief: as §2
[13] = Oral bioavailability in Wistar rat at 10 mg/kg; format: ADME, organism-based; settings: in vivo; method in brief: as §1

IC50 [2]	IC50 [3]	IC50 [4]	SMILES	GI50 [1]	also measured
1.82 µM	12 nM	28 nM	C[C@H](Nc1nc(Nc2cn(C)cn2)c2ccncc2n1)c1ncc(F)cn1	25 nM	
5.88 µM	< 3 nM		CC(Nc1nc(Nc2cn(C)cn2)c2[nH]ccc2n1)c1ncc(F)cn1 (racemic)	99 nM	
> 30 µM	800 nM	1500 nM	C[C@H](Nc1nc(Nc2cn(C)cn2)c2nccnc2n1)c1ncc(F)cn1	530 nM	
> 30 µM	< 3 nM		CC(Nc1nc(Nc2cn(C)cn2)c2ccc(Cl)nc2n1)c1ncc(F)cn1 (racemic)	28 nM	
	120 nM		C[C@H](Nc1ncc(Cl)c(Nc2cn(C)cn2)n1)c1ncc(F)cn1	270 nM	
4.62 µM	50 nM	22 nM	CC(Nc1nc(Nc2cn(C)cn2)c2cn[nH]c2n1)c1ncc(F)cn1 (racemic)	110 nM	
30 µM	490 nM		C[C@H](Nc1nc(Nc2cn(C)cn2)c2cc(F)cnc2n1)c1ncc(F)cn1	3100 nM	
3.78 µM	33 nM	131 nM	CC(Nc1nc(Nc2cn(C)cn2)c2cccnc2n1)c1ncc(F)cn1 (racemic)	40 nM	half-life [5]: 55.2 min; Vd [6]: 2.5 L/kg; clearance [7]: 100 mL/min/kg

Further lines, the compound ahead of its results:

SMILES	IC50 [2]	IC50 [3]	IC50 [4]	GI50 [1]	also measured
COc1ccc2nc(NC(C)c3ncc(F)cn3)nc(Nc3cn(C)cn3)c2c1 (racemic)	> 30 µM	670 nM		3000 nM	
C[C@H](Nc1nc(Nc2cn(C)cn2)c2ccn(C)c2n1)c1ncc(F)cn1	7.56 µM	27 nM	24 nM	34 nM	
COc1ccc2c(Nc3cn(C)cn3)nc(NC(C)c3ncc(F)cn3)nc2c1 (racemic)	13.2 µM	24 nM		34 nM	half-life [5]: 58.8 min; Vd [6]: 6 L/kg; clearance [7]: 110 mL/min/kg
C[C@H](Nc1nc(Nc2cn(C)cn2)c2ccccc2n1)c1ncc(F)cn1	14.8 µM	3 nM		34 nM	
C[C@H](Nc1nc(Nc2cn(C)cn2)c2ccn(C3CC3)c2n1)c1ncc(F)cn1	2.46 µM	27 nM	29 nM	56 nM	
C[C@H](Nc1nc(Nc2cn(C)cn2)c2cnn(C)c2n1)c1ncc(F)cn1	1.44 µM	15 nM	16 nM	26 nM	half-life [8]: 372 min; half-life [9]: 462 min; Vd [10]: 2.1 L/kg; AUC (Canis familiaris [11]): 49 µM·h; F (Canis familiaris [12]): 139%; half-life [5]: 78 min; Vd [6]: 1.8 L/kg; clearance [7]: 25 mL/min/kg; bioavailability [13]: 90%
Cc1csc2c(Nc3cn(C)cn3)nc(N[C@@H](C)c3ncc(F)cn3)nc12	3.93 µM			37 nM	half-life [5]: 38.4 min; Vd [6]: 1.2 L/kg; clearance [7]: 44 mL/min/kg
